Experiment [1] concerns PC-3. Nature of the experiment: Cytotoxicity against human PC3 cells assessed as LDH release at 100 uM after 24 hrs relative to untreated control. Type of experiment: functional. The procedure, abridged:
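PC-3 cells exposed to test compound for 24 h at 37 °C, 5% CO2. LDH release into the medium was measured fluorimetrically (ex 560/em 590 nm) after 10 min with substrate mix at room temperature, then stop solution. Total LDH taken from lysed untreated wells. % cytotoxicity = 100 × (treated medium LDH − background)/(total LDH − background).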

Experiment [2] can be described thus: Displacement of [3H]-DTG from sigma 2-type opioid receptor in rat liver membrane in presence of (+)-pentazocine. Type of experiment: cell membranes. The procedure, abridged: (§1)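 Radioligand displacement run by previously published methods, EBP per Moebius and σ1/σ2 per Matsumoto. Tissues from male Dunkin guinea pigs and Wistar Hannover rats (250–300 g). IC50 from six to nine drug concentrations in two or three experiments, samples in duplicate.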
For orientation: Displacement assays read how much labelled ligand stays bound in the presence of the test substance.

The species entered for experiment [3] is Cavia porcellus. Briefly: Selectivity ratio of Ki for sigma 1 receptor in guinea pig brain membrane without cerebellum to Ki for EBP in guinea pig liver membrane. Type of experiment: cell membranes.
For experiment [4], the target named is T1, 3-beta-hydroxysteroid-Delta(8),Delta(7)-isomerase (Cavia porcellus, UniProt Q60490).
T1 sequence (Q60490 whole entry): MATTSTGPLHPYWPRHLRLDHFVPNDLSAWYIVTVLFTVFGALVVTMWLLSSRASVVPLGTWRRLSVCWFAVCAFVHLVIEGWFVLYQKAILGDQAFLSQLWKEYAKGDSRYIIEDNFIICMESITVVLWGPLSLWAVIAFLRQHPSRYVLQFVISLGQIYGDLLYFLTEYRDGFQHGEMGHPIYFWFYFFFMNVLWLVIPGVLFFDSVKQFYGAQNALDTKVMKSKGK
Briefly: Displacement of [3H](-)-(S)-emopamil from EBP in guinea pig liver membrane. In kind it is cell membranes. A digest of the protocol:
as §1

Experiment [5] can be described thus: Selectivity ratio of Ki for sigma 2 receptor in rat liver membrane to Ki for EBP in guinea pig liver membrane. Type of experiment: cell membranes.
In experiment [6] the target is Sigma non-opioid intracellular receptor 1 (Cavia porcellus, UniProt Q60492). Nature of the experiment: Displacement of [3H](+)-pentazocine from sigma 1 receptor in guinea pig brain membrane without cerebellum. Type of experiment: cell membranes. A digest of the protocol: as §1
The subject of experiment [7] is PC-3. Nature of the experiment: Antiproliferative activity against human PC3 cells expressing EBP after 48 hrs by MTT assay. Type of experiment: functional, cell-based. The procedure, abridged:
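MTT read-out at 48 h in PC-3 cells grown in RPMI 1640 with 10% FBS, 2 mM glutamine, penicillin/streptomycin, 37 °C, 5% CO2. 10 000 cells/well seeded day 1, drugs added day 2 over 1–100 µM (150 or 300 µM for some references). Solvent controls included. MTT 0.5 mg/mL for 3 h, formazan dissolved in DMSO, absorbance at 570 and 630 nm.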

Experimental findings from ChEMBL document CHEMBL1140235, “Novel 4-(4-aryl)cyclohexyl-1-(2-pyridyl)piperazines as Delta(8)-Delta(7) sterol isomerase (emopamil binding protein) selective ligands with antiproliferative activity” (J Med Chem, 2008) are described below.

Sigma non-opioid intracellular receptor 1, sequence (Q60492 whole entry): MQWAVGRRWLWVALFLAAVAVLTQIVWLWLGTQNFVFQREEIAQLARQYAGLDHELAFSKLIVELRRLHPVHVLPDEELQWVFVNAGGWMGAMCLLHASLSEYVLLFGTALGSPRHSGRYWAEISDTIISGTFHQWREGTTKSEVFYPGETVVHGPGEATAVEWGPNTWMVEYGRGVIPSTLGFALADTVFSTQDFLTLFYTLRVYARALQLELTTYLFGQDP

In general, Ki refers to the dissociation constant of the complex between target and ligand, obtained from inhibition or displacement. Take `c1ccc([C@H]2CC[C@@H](N3CCN(c4ccccn4)CC3)CC2)cc1`: the Activity in experiment [1] is reported as less than 10%. Besides, the results for the Ki in experiment [2], in experiment [4] and in experiment [6] were 62 nM, 49.2 nM and 802 nM, respectively. In addition, the values for the Ratio Ki in experiment [3] and in experiment [5] were 16 and 1.3, respectively.
A word on the EC50: it is the concentration at which the effect is half-maximal. Low readings indicate an effect from little substance, high ones a need for much substance. For the compound `CC(C)=CCN1CC[C@]2(C)c3cc(O)ccc3C[C@H]1[C@H]2C` [(+)-PENTAZOCINE], the Activity in experiment [1] is recorded as less than 10%. Moreover, the Ki in experiment [2] is 1860 nM; in experiment [4] it was greater than 10 nM. In experiment [7], this compound registered an EC50 of 86900 nM.
Consider `Cc1ccccc1[C@H]1CC[C@H](N2CCN(c3ccccn3)CC2)CC1`, for which the Activity in experiment [1] is less than 10%. In addition, the Ki amounted to 29.6 nM in experiment [2], 9.04 nM in experiment [4] and 30.7 nM in experiment [6]. The Ratio Ki turned out to be 3.4 in experiment [3] and 3.3 in experiment [5].
Regarding `Fc1cccc(F)c1[C@H]1CC[C@@H](N2CCN(c3ccccn3)CC2)CC1`, the Activity in experiment [1] is on record as less than 10%. For the same compound, the results for the Ki in experiment [2], in experiment [4] and in experiment [6] were 440 nM, 140 nM and 5170 nM, respectively. Also, the Ratio Ki in experiment [3] was determined as 37; in experiment [5] it was 3. The compound further registered an EC50 in experiment [7] of 37300 nM.
As for `Fc1cccc(F)c1[C@H]1CC[C@H](N2CCN(c3ccccn3)CC2)CC1`, the Activity in experiment [1] is less than 10%. For the same compound, the results for the Ki in experiment [2], in experiment [4] and in experiment [6] were 138 nM, 106 nM and 190 nM, respectively. For the same compound, the Ratio Ki in experiment [3] turned out to be 1.8; in experiment [5], 1.2.
Regarding `COc1cccc([C@H]2CC[C@H](N3CCN(c4ccccn4)CC3)CC2)c1`, the Activity in experiment [1] is less than 10%. Moreover, the Ki in experiment [2] turned out to be 21.9 nM; in experiment [4], 16.2 nM; in experiment [6], 24.8 nM. In addition, in experiment [5], the Ratio Ki worked out at 2. This compound also returned an EC50 in experiment [7] of 23000 nM.
Consider `Cc1cccc(C)c1[C@H]1CC[C@@H](N2CCN(c3ccccn3)CC2)CC1`, for which the Activity in experiment [1] is listed as less than 10%. Further, the Ki in experiment [2] amounted to 60.2 nM; in experiment [4], 33.1 nM; in experiment [6] it was 6.32 nM. The Ratio Ki in experiment [3] is 0.2; in experiment [5] it was 1.8.
On to `c1ccc([C@H]2CC[C@H](N3CCN(c4ccccn4)CC3)CC2)cc1`, for which the Activity in experiment [1] is given as less than 10%. In addition, the Ki in experiment [2] stood at 26.9 nM; in experiment [4], 16.8 nM; in experiment [6] it was 104 nM. Moreover, the results for the Ratio Ki in experiment [3] and in experiment [5] were 6 and 1.6, respectively.
In the case of `COc1ccc([C@H]2CC[C@H](N3CCN(c4ccccn4)CC3)CC2)cc1`, the Activity in experiment [1] is less than 10%. The Ki in experiment [2] came to 222 nM; in experiment [4], 71.6 nM; in experiment [6], 291 nM. The Ratio Ki in experiment [3] amounted to 4; in experiment [5], 3.
In the case of `COc1cccc(OC)c1[C@H]1CC[C@H](N2CCN(c3ccccn3)CC2)CC1`, the Activity in experiment [1] is listed as less than 10%. The Ki was 25 nM in experiment [2], 7 nM in experiment [4] and 215 nM in experiment [6]. Besides, the Ratio Ki in experiment [3] amounted to 31; in experiment [5], 3.6.
As to `Clc1ccccc1[C@H]1CC[C@H](N2CCN(c3ccccn3)CC2)CC1`, in experiment [1], the Activity is less than 10%. Besides, the Ki in experiment [2] was determined as 29.1 nM; in experiment [4] it was 7.21 nM; in experiment [6], 190 nM. The Ratio Ki was found to be 26 in experiment [3] and 4 in experiment [5].
Take `COc1cccc(C2=CCC(N3CCN(c4ccccn4)CC3)CC2)c1` (configuration not stated): the Activity in experiment [1] is less than 10%. The inhibitory constant (Ki) turned out to be 2640 nM in experiment [4] and 220 nM in experiment [6].
For `COc1cccc(OC)c1[C@H]1CC[C@@H](N2CCN(c3ccccn3)CC2)CC1`, the Activity in experiment [1] was less than 10%. For the same compound, the Ki is 687 nM in experiment [2], 4.95 nM in experiment [4] and greater than 6000 nM in experiment [6]. The Ratio Ki in experiment [3] is greater than 1210; in experiment [5] it was 138. In addition, the response in experiment [7] was half-maximal at 12900 nM (EC50).
With `Cc1ccccc1[C@H]1CC[C@@H](N2CCN(c3ccccn3)CC2)CC1`, the Activity in experiment [1] is given as less than 10%. For the same compound, the figures for the Ki in experiment [2], in experiment [4] and in experiment [6] were 71 nM, 5 nM and 1000 nM, respectively. In addition, the Ratio Ki in experiment [3] came to 200; in experiment [5] it was 14. Further, the EC50 in experiment [7] was found to be 38000 nM.
As to `Cc1cccc(C)c1C1=CCC(N2CCN(c3ccccn3)CC2)CC1` (racemic), the Activity in experiment [1] is reported as less than 10%. Moreover, the Ki in experiment [2] is 113 nM; in experiment [4] it was 46.7 nM; in experiment [6] it was 177 nM. The values for the Ratio Ki in experiment [3] and in experiment [5] were 3.8 and 2.4, respectively.
In the case of `COc1ccc2c(c1)CCC(CN1CCN(c3ccccn3)CC1)C2` (configuration not stated), the Activity in experiment [1] is less than 10%. Further, the Ki in experiment [2] was 1250 nM; in experiment [4], 32.1 nM; in experiment [6], 358 nM.
For `Clc1ccccc1[C@H]1CC[C@@H](N2CCN(c3ccccn3)CC2)CC1`, in experiment [1], the Activity is recorded as less than 10%. For the same compound, the Ki in experiment [2] was 150 nM; in experiment [4], 85.1 nM; in experiment [6] it was 1090 nM. The Ratio Ki in experiment [3] was determined as 13; in experiment [5], 1.8.
On to `CC(C(O)c1ccc(O)cc1)N1CCC(Cc2ccccc2)CC1` (racemic) [IFENPRODIL], for which the Activity in experiment [1] was less than 10%. Also, the Ki in experiment [2] was found to be 2.3 nM; in experiment [4], 16.4 nM. A half-maximal effect in experiment [7] (EC50) was put at 25800 nM.
Take `COc1ccccc1[C@H]1CC[C@H](N2CCN(c3ccccn3)CC2)CC1`: in experiment [1], the Activity is less than 10%. Besides, the values for the Ki in experiment [2], in experiment [4] and in experiment [6] were 30 nM, 13.5 nM and 2.86 nM, respectively. Also, the Ratio Ki in experiment [5] worked out at 1.3.
In the case of `CCCN(CCC)CCc1ccc(OC)c(OCCc2ccccc2)c1`, in experiment [1], the Activity was less than 10%. For the same compound, the Ki in experiment [2] worked out at 212 nM. Besides, the EC50 in experiment [7] turned out to be 47000 nM.
As to `COc1cccc(C2=CCC(N3CCN(c4ccccc4)CC3)CC2)c1` (configuration not stated), the Activity in experiment [1] is less than 10%. The compound also gave an inhibition constant (Ki) in experiment [4] of 460 nM.
